Experimental data as given in ChEMBL document CHEMBL3808334, “Synthesis and in vitro evaluation of novel triazine analogues as anticancer agents and their interaction studies with bovine serum albumin” (Eur J Med Chem, 2016).

Tests used:
Assay type in all cases: functional
MDA-MB-231 = assay: Growth inhibition of human MDA-MB-231 cells incubated for 48 hrs by sulforhodamine B assay; settings: MDA-MB-231, 48 h
In short: (§1)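 Cells were plated at 5,000–40,000 per well according to doubling time and preincubated 24 h at 37 °C in 5% CO2; time-zero plates were then TCA-fixed. Five concentrations (10-fold or ½-log dilutions, DMSO stock) were incubated 48 h. Cells were TCA-fixed, stained with 0.4% SRB and read at 515 nm. GI50 was taken where [(Ti−Tz)/(C−Tz)]×100 = 50.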

U-251 = assay: Growth inhibition of human U251 cells assessed as cell growth at 10^-7 M incubated for 48 hrs by sulforhodamine B assay; settings: U-251, 48 h, read-out: Activity
SN12C = assay: Growth inhibition of human SN12C cells assessed as cell growth at 10^-4 M incubated for 48 hrs by sulforhodamine B assay; settings: read-out: Activity
NCI-H23 = assay: Growth inhibition of human NCI-H23 cells assessed as cell growth at 10^-4 M incubated for 48 hrs by sulforhodamine B assay; settings: NCI-H23, 48 h, read-out: Activity
[1] = Growth inhibition of human OVCAR8 cells assessed as cell growth at 10^-6 M incubated for 48 hrs by sulforhodamine B assay; settings: OVCAR-8, 48 h, read-out: Activity
[2] = Growth inhibition of human SF268 cells assessed as cell growth at 10^-4 M incubated for 48 hrs by sulforhodamine B assay; settings: SF-268, 48 h, read-out: Activity
SK-MEL-28 = assay: Growth inhibition of human SK-MEL-28 cells assessed as cell growth at 10^-5 M incubated for 48 hrs by sulforhodamine B assay; settings: SK-MEL-28, 48 h, read-out: Activity
[3] = Growth inhibition of human DU145 cells assessed as cell growth at 10^-4 M incubated for 48 hrs by sulforhodamine B assay; settings: DU-145, 48 h, read-out: Activity
In short: (§2)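 Cells seeded at 5,000–40,000/well according to doubling time and preincubated 24 h at 37 °C, 5% CO2. Time-zero plates were TCA-fixed. DMSO concentrate was diluted in medium with 50 µg/ml gentamicin to give five concentrations (10-fold or ½ log steps), then exposed 48 h. Cells were TCA-fixed, stained with 0.4% SRB and read at 515 nm. Percent growth was taken against time-zero and control; GI50, TGI and LC50 derived.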

SK-MEL-2 = assay: Growth inhibition of human SK-MEL-2 cells incubated for 48 hrs by sulforhodamine B assay; settings: SK-MEL-2, 48 h; in short: as §1
NCI/ADR-RES = assay: Growth inhibition of human NCI/ADR-RES cells assessed as cell growth at 10^-5 M incubated for 48 hrs by sulforhodamine B assay; settings: read-out: Activity
ACHN = assay: Growth inhibition of human ACHN cells assessed as cell growth at 10^-8 M incubated for 48 hrs by sulforhodamine B assay; settings: read-out: Activity
In short: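 Five-dose assay: five concentrations from 10-fold or ½-log serial dilutions. Cells are plated at 5,000–40,000 per well according to doubling time, grown 24 h, then exposed 48 h at 37 °C, 5% CO₂. Fixed with cold 50% TCA (final addition) for 60 min at 4 °C and stained with 0.4% SRB in 1% acetic acid. Bound dye is solubilized in 10 mM Tris base and read at 515 nm. GI₅₀ is where [(Ti−Tz)/(C−Tz)]×100 = 50, with a time-zero plate as Tz.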

[4] = Growth inhibition of human SW620 cells assessed as cell growth at 10^-8 M incubated for 48 hrs by sulforhodamine B assay; settings: SW-620, 48 h, read-out: Activity
MDA-MB-468 = assay: Growth inhibition of human MDA-MB-468 cells assessed as cell growth at 10^-7 M incubated for 48 hrs by sulforhodamine B assay; settings: MDA-MB-468, 48 h, read-out: Activity
[5] = Growth inhibition of human OVCAR8 cells assessed as cell growth at 10^-7 M incubated for 48 hrs by sulforhodamine B assay; settings: OVCAR-8, 48 h, read-out: Activity
[6] = Growth inhibition of human Hs 578T cells assessed as cell growth at 10^-5 M incubated for 48 hrs by sulforhodamine B assay; settings: read-out: Activity
[7] = Growth inhibition of human OVCAR3 cells assessed as cell growth at 10 uM incubated for 48 hrs by sulforhodamine B assay; settings: OVCAR-3, 48 h, read-out: Activity
CCRF-CEM [8] = assay: Growth inhibition of human CCRF-CEM cells assessed as cell growth at 10 uM incubated for 48 hrs by sulforhodamine B assay; settings: read-out: Activity
In short: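 One-dose screen at 10 µM final. Cells are plated at 5,000–40,000 per well according to doubling time and preincubated 24 h at 37 °C, 5% CO₂. Compound (DMSO stock diluted in medium with 50 µg/ml gentamicin) is then added for 48 h. Growth percent is read by sulforhodamine B staining, absorbance at 515 nm.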

[9] = Growth inhibition of human COLO205 cells assessed as cell growth at 10^-7 M incubated for 48 hrs by sulforhodamine B assay; settings: COLO 205, 48 h, read-out: Activity; in short: as §2
[10] = Growth inhibition of human SF539 cells assessed as cell growth at 10^-7 M incubated for 48 hrs by sulforhodamine B assay; settings: SF-539, 48 h, read-out: Activity
NCI-H322M = assay: Growth inhibition of human NCI-H322M cells assessed as cell growth at 10^-7 M incubated for 48 hrs by sulforhodamine B assay; settings: read-out: Activity
CCRF-CEM [11] = assay: Growth inhibition of human CCRF-CEM cells assessed as cell growth at 10^-4 M incubated for 48 hrs by sulforhodamine B assay; settings: read-out: Activity
In short: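 Leukemia line in the five-dose format: five concentrations from 10-fold or ½-log serial dilutions. Plated at 5,000–40,000 cells per well, preincubated 24 h, then compound added for 48 h at 37 °C, 5% CO₂. Sulforhodamine B absorbance read at 515 nm. Growth is computed against time-zero (Tz) and control (C) readings; GI₅₀ is where [(Ti−Tz)/(C−Tz)]×100 = 50.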

[12] = Growth inhibition of human OVCAR8 cells assessed as cell growth at 10^-4 M incubated for 48 hrs by sulforhodamine B assay; settings: OVCAR-8, 48 h, read-out: Activity
[13] = Growth inhibition of human RPMI8226 cells assessed as cell growth at 10^-6 M incubated for 48 hrs by sulforhodamine B assay; settings: RPMI-8226, 48 h, read-out: Activity
EKVX = assay: Growth inhibition of human EKVX cells assessed as cell growth at 10^-6 M incubated for 48 hrs by sulforhodamine B assay; settings: read-out: Activity; in short: as §2
[14] = Growth inhibition of human HCC2998 cells assessed as cell growth at 10^-5 M incubated for 48 hrs by sulforhodamine B assay; settings: HCC 2998, 48 h, read-out: Activity; in short: as §2
[15] = read-out: LC50 (the source's name)
[16] = read-out: pLC50 (the source's name) (converted)

Compound	GI50 (MDA-MB-231; read-out: GI50) [nM]	TGI (MDA-MB-231; read-out: TGI) [µM]	GI50 (MDA-MB-231; read-out: pGI50 (converted)) [nM]	TGI (MDA-MB-231; read-out: pTGI (converted)) [µM]	growth at 0.1 µM (U-251) [%]	growth at 100 µM (SN12C) [%]	growth at 100 µM (NCI-H23) [%]	growth at 1 µM [1] [%]	growth at 100 µM [2] [%]	growth at 10 µM (SK-MEL-28) [%]	growth at 100 µM [3] [%]	GI50 (SK-MEL-2; read-out: GI50) [nM]	TGI (SK-MEL-2; read-out: TGI) [µM]	GI50 (SK-MEL-2; read-out: pGI50 (converted)) [nM]	TGI (SK-MEL-2; read-out: pTGI (converted)) [µM]	growth at 10 µM (NCI/ADR-RES) [%]	growth at 0.01 µM (ACHN) [%]	growth at 0.01 µM [4] [%]	growth at 0.1 µM (MDA-MB-468) [%]	growth at 0.1 µM [5] [%]	other results
Fc1ccc(-c2nc(Nc3ccc(-c4nc5ccccc5[nH]4)cc3)nc(N3CCOCC3)n2)cc1	1630	4.76	1620	4.79	102	-21	-15	101	-4	-49	8	2330	5.49	2340	5.5	10	100	97	106	104	CC50 (MDA-MB-231; [15]): > 100 µM; CC50 (MDA-MB-231; [16]): > 100 µM; CC50 (SK-MEL-2; [15]): > 100 µM; CC50 (SK-MEL-2; [16]): > 100 µM; growth at 10 µM [6]: -13%; growth at 10 µM [7]: 5.15%; growth at 10 µM (CCRF-CEM [8]): -1.84%; growth at 0.1 µM [9]: 99%; growth at 0.1 µM [10]: 92%; growth at 0.1 µM (NCI-H322M): 102%; growth at 100 µM (CCRF-CEM [11]): 13%; growth at 100 µM [12]: -44%; growth at 1 µM [13]: 77%; growth at 1 µM (EKVX): 83%; growth at 10 µM [14]: 4%
Clc1ccc(-c2nc(Nc3ccc(-c4nc5ccccc5[nH]4)cc3)nc(N3CCOCC3)n2)cc1	193	0.422	195	0.417	103	-14	-27	57	-24	-81	-63	1800	3.37	1820	3.39	-72	95	94	112	103	growth at 10 µM [6]: -47%; growth at 10 µM [7]: -95.6%; growth at 10 µM (CCRF-CEM [8]): -91.5%; growth at 0.1 µM [9]: 95%; growth at 0.1 µM [10]: 98%; growth at 0.1 µM (NCI-H322M): 94%; growth at 100 µM (CCRF-CEM [11]): -36%; growth at 100 µM [12]: -79%; growth at 1 µM [13]: -20%; growth at 1 µM (EKVX): 58%; growth at 10 µM [14]: -57%
c1ccc2[nH]c(-c3ccc(Nc4nc(N5CCCCC5)nc(N5CCOCC5)n4)cc3)nc2c1	2500	7.52	2510	7.59	97	-12	-26	93	-11	-57	8	2340	5.36	2340	5.37	28	101	97	100	96	CC50 (MDA-MB-231; [15]): > 100 µM; CC50 (MDA-MB-231; [16]): > 100 µM; CC50 (SK-MEL-2; [15]): 25.8 µM; CC50 (SK-MEL-2; [16]): 25.7 µM; growth at 10 µM [6]: -6%; growth at 10 µM [7]: 10.9%; growth at 10 µM (CCRF-CEM [8]): 8.74%; growth at 0.1 µM [9]: 104%; growth at 0.1 µM [10]: 96%; growth at 0.1 µM (NCI-H322M): 97%; growth at 100 µM (CCRF-CEM [11]): 5%; growth at 100 µM [12]: -49%; growth at 1 µM [13]: 87%; growth at 1 µM (EKVX): 84%; growth at 10 µM [14]: 9%
